From ChEMBL document CHEMBL1154352, “Toll-like receptor 7 selective synthetic oligoribonucleotide agonists: synthesis and structure-activity relationship studies” (J Med Chem, 2009) come the findings set out here.

Data set [1] in a line: Metabolic stability in human serum assessed as full length product remaining after 10 mins by HPLC. The data set is classed as ADME, cell-free. The note with it: read-out: Stability. In a few lines:
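About 0.5 A260 units compound in 1% human serum in PBS, 37 °C; aliquot taken at 10 min, analysed by anion-exchange HPLC for percent intact full-length product.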

The target in data set [2] is T1, Toll-like receptor 8 (Homo sapiens) (UniProt Q9NR97).
T1 sequence (whole entry): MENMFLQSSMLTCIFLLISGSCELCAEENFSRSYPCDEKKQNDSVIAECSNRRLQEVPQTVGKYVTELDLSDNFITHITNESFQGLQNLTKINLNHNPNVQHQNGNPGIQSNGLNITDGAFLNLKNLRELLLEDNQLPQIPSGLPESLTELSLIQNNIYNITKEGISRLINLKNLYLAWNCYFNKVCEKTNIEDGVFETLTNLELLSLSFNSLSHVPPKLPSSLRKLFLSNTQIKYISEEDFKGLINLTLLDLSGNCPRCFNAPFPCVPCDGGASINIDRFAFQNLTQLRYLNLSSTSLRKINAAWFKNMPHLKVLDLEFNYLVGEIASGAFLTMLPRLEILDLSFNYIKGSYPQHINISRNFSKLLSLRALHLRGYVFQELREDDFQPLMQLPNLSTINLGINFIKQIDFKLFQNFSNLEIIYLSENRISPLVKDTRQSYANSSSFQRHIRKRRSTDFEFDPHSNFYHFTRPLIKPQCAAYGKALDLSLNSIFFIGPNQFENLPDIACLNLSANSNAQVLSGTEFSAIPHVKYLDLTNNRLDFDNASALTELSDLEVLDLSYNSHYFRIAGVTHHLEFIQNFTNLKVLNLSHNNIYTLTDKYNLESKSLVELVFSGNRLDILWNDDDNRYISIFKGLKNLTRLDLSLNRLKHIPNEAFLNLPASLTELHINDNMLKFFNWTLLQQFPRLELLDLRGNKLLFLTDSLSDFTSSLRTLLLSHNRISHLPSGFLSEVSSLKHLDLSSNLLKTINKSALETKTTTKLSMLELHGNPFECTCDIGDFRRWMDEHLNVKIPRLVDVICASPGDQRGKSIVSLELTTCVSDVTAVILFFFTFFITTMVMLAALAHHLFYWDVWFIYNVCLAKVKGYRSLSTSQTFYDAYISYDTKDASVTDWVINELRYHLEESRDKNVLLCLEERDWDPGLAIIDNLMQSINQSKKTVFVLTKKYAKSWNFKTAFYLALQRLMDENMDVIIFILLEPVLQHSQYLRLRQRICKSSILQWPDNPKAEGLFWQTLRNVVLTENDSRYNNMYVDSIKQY
The data set can be described thus: Activation of human TLR8 expressed in HEK293XL assessed as fold induction of NF-kappaB activity at 50 ug/ml after 18 hrs by reporter gene assay relative to control. In a few lines: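 HEK293 cells stably expressing human TLR7 or TLR8, transiently transfected with SEAP reporter plasmid; medium replaced, SIMRA compounds added, 18 h incubation. Supernatant SEAP measured by QuantiBlue; expressed as fold increase in NF-κB activity over PBS control. Tabulated data at 50 μg/mL, representative of three independent experiments.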
For orientation: In a reporter assay the amount or activity of a reporter protein is the signal.

For the next data set, the species on record is Homo sapiens. The data set can be described thus: Ratio of human TLR7 activity to human TLR8 activity. In a few lines:
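TLR7/TLR8 ratio computed from fold NF-κB (SEAP reporter) activation in HEK293 cells stably expressing human TLR7 versus TLR8, compounds at 50 μg/mL, 18 h exposure; representative of three independent experiments.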

The target in data set [3] is Toll-like receptor 3 (Homo sapiens) (UniProt O15455). The data set can be described thus: Activation of human TLR3 expressed in HEK293 assessed as induction of NF-kappaB activity reporter gene assay. The class given is cell-based.
Chain of Toll-like receptor 3 (Homo sapiens) (O15455 whole entry): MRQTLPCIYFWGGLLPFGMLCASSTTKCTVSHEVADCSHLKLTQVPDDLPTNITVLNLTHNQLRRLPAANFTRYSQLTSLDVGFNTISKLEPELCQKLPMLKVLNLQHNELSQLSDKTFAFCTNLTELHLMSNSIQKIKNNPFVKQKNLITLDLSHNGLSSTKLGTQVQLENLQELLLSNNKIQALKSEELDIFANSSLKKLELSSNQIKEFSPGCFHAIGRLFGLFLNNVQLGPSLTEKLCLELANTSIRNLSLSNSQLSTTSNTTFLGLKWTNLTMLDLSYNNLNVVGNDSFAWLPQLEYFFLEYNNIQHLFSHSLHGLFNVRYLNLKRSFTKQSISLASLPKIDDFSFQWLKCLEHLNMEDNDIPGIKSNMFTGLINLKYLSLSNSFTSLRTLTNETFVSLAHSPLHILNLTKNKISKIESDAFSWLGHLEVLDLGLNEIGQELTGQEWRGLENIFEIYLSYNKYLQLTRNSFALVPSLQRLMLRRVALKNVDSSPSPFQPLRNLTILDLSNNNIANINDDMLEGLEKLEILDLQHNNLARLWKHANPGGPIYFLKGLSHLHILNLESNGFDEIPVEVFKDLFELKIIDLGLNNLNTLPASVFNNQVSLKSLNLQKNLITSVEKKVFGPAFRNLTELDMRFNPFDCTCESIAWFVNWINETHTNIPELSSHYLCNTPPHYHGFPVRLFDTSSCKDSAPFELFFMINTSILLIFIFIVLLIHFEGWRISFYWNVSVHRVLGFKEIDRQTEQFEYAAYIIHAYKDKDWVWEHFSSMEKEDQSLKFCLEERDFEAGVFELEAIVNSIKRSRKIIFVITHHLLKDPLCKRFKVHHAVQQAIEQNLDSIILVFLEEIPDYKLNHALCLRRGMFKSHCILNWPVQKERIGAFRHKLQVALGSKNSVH
The next data set concerns PBMC. The data set can be described thus: Immunomodulatory activity in human PBMC assessed as induction of IFN-alpha at 100 ug/ml after 24 hrs.

Calls of active or inactive are those of the source. The calls are words filed in the database; no cut-off is given here.

Take `Nc1ccn([C@@H]2O[C@H](COP(=O)(S)O[C@H]3[C@@H](O)[C@H](n4cnc5c(N)ncnc54)O[C@@H]3CO)[C@@H](OP(=O)(S)OC[C@H]3O[C@@H](n4ccc5c(=O)[nH]c(N)nc54)[C@H](O)[C@@H]3OP(=O)(S)OC[C@H]3O[C@@H](n4ccc(=O)[nH]c4=O)[C@H](O)[C@@H]3OP(=O)(S)OC[C@H]3O[C@@H](n4ccc5c(=O)[nH]c(N)nc54)[C@H](O)[C@@H]3OP(=O)(S)OC[C@H]3O[C@@H](n4cnc5c(N)nc(N)nc54)[C@H](O)[C@@H]3OP(=O)(S)OC[C@H]3O[C@@H](n4cnc5c(N)ncnc54)[C@H](O)[C@@H]3OP(=O)(S)OC[C@H]3O[C@@H](n4ccc5c(=O)[nH]c(N)nc54)[C@H](O)[C@@H]3OP(=O)(S)OC[C@H]3O[C@@H](n4ccc(N)nc4=O)[C@H](O)[C@@H]3OP(=O)(S)OC[C@H]3O[C@@H](n4ccc(=O)[nH]c4=O)[C@H](O)[C@@H]3OP(=O)(S)OC[C@H]3O[C@@H](n4ccc(=O)[nH]c4=O)[C@H](O)[C@@H]3OP(=O)(S)OCC(O)COP(=O)(S)O[C@H]3[C@@H](O)[C@H](n4ccc(=O)[nH]c4=O)O[C@@H]3COP(=O)(S)O[C@H]3[C@@H](O)[C@H](n4ccc(=O)[nH]c4=O)O[C@@H]3COP(=O)(S)O[C@H]3[C@@H](O)[C@H](n4ccc(N)nc4=O)O[C@@H]3COP(=O)(S)O[C@H]3[C@@H](O)[C@H](n4ccc5c(=O)[nH]c(N)nc54)O[C@@H]3COP(=O)(S)O[C@H]3[C@@H](O)[C@H](n4cnc5c(N)nc(N)nc54)O[C@@H]3COP(=O)(S)O[C@H]3[C@@H](O)[C@H](n4cnc5c(N)nc(N)nc54)O[C@@H]3COP(=O)(S)O[C@H]3[C@@H](O)[C@H](n4ccc5c(=O)[nH]c(N)nc54)O[C@@H]3COP(=O)(S)O[C@H]3[C@@H](O)[C@H](n4ccc(=O)[nH]c4=O)O[C@@H]3COP(=O)(S)O[C@H]3[C@@H](O)[C@H](n4ccc5c(=O)[nH]c(N)nc54)O[C@@H]3COP(=O)(S)O[C@H]3[C@@H](O)[C@H](n4ccc(N)nc4=O)O[C@@H]3COP(=O)(S)O[C@H]3[C@@H](O)[C@H](n4cnc5c(N)ncnc54)O[C@@H]3CO)[C@H]2O)c(=O)n1` (stereo not given in full): the remaining at 10 min in data set [1] is 74%. For the same molecule, the fold change (FC) in data set [2] stood at 2. Moreover, the Ratio in the data set listed under Homo sapiens came to 13.4. The result in data set [3] was inactive. In addition, the IFN-alpha with PBMC stood at 123 pg/mL.

On to `Nc1ccn([C@@H]2O[C@H](COP(=O)(S)O[C@H]3[C@@H](O)[C@H](n4ccc5c(=O)[nH]c(N)nc54)O[C@@H]3COP(=O)(S)O[C@H]3[C@@H](O)[C@H](n4cnc5c(N)ncnc54)O[C@@H]3COP(=O)(S)O[C@H]3[C@@H](O)[C@H](n4cnc5c(N)ncnc54)O[C@@H]3COP(=O)(S)O[C@H]3[C@@H](O)[C@H](n4ccc5c(=O)[nH]c(N)nc54)O[C@@H]3COP(=O)(S)O[C@H]3[C@@H](O)[C@H](n4ccc(=O)[nH]c4=O)O[C@@H]3COP(=O)(S)O[C@H]3[C@@H](O)[C@H](n4ccc(=O)[nH]c4=O)O[C@@H]3COP(=O)(S)O[C@H]3[C@@H](O)[C@H](n4cnc5c(N)ncnc54)O[C@@H]3COP(=O)(S)O[C@H]3[C@@H](O)[C@H](n4cnc5c(N)ncnc54)O[C@@H]3CO)[C@@H](OP(=O)(S)OC[C@H]3O[C@@H](n4ccc(=O)[nH]c4=O)[C@H](O)[C@@H]3OP(=O)(S)OC[C@H]3O[C@@H](n4ccc(=O)[nH]c4=O)[C@H](O)[C@@H]3OP(=O)(S)OCC(O)COP(=O)(S)O[C@H]3[C@@H](O)[C@H](n4ccc(=O)[nH]c4=O)O[C@@H]3COP(=O)(S)O[C@H]3[C@@H](O)[C@H](n4ccc(=O)[nH]c4=O)O[C@@H]3COP(=O)(S)O[C@H]3[C@@H](O)[C@H](n4ccc(N)nc4=O)O[C@@H]3COP(=O)(S)O[C@H]3[C@@H](O)[C@H](n4ccc5c(=O)[nH]c(N)nc54)O[C@@H]3COP(=O)(S)O[C@H]3[C@@H](O)[C@H](n4cnc5c(N)ncnc54)O[C@@H]3COP(=O)(S)O[C@H]3[C@@H](O)[C@H](n4cnc5c(N)ncnc54)O[C@@H]3COP(=O)(S)O[C@H]3[C@@H](O)[C@H](n4ccc5c(=O)[nH]c(N)nc54)O[C@@H]3COP(=O)(S)O[C@H]3[C@@H](O)[C@H](n4ccc(=O)[nH]c4=O)O[C@@H]3COP(=O)(S)O[C@H]3[C@@H](O)[C@H](n4ccc(=O)[nH]c4=O)O[C@@H]3COP(=O)(S)O[C@H]3[C@@H](O)[C@H](n4cnc5c(N)ncnc54)O[C@@H]3COP(=O)(S)O[C@H]3[C@@H](O)[C@H](n4cnc5c(N)ncnc54)O[C@@H]3CO)[C@H]2O)c(=O)n1` (stereo not given in full), for which, in data set [1], the remaining at 10 min is 83%. The fold change (FC) in data set [2] is 1.6. Also, in the data set listed under Homo sapiens, the Ratio worked out at 15.6. Further, the outcome in data set [3] was inactive. For the same molecule, the IFN-alpha with PBMC is 95.5 pg/mL.

As for `Nc1ccn([C@@H]2O[C@H](COP(=O)(S)O[C@H]3[C@@H](O)[C@H](n4cnc5c(N)ncnc54)O[C@@H]3COP(=O)(S)O[C@H]3[C@@H](O)[C@H](n4ccc5c(=O)[nH]c(N)nc54)O[C@@H]3COP(=O)(S)O[C@H]3[C@@H](O)[C@H](n4ccc(N)nc4=O)O[C@@H]3COP(=O)(S)O[C@H]3[C@@H](O)[C@H](n4ccc5c(=O)[nH]c(N)nc54)O[C@@H]3COP(=O)(S)O[C@H]3[C@@H](O)[C@H](n4ccc(=O)[nH]c4=O)O[C@@H]3COP(=O)(S)O[C@H]3[C@@H](O)[C@H](n4ccc5c(=O)[nH]c(N)nc54)O[C@@H]3COP(=O)(S)O[C@H]3[C@@H](O)[C@H](n4cnc5c(N)ncnc54)O[C@@H]3COP(=O)(S)O[C@H]3[C@@H](O)[C@H](n4cnc5c(N)ncnc54)O[C@@H]3CO)[C@@H](OP(=O)(S)OC[C@H]3O[C@@H](n4ccc(=O)[nH]c4=O)[C@H](O)[C@@H]3OP(=O)(S)OC[C@H]3O[C@@H](n4ccc(=O)[nH]c4=O)[C@H](O)[C@@H]3OP(=O)(S)OCC(O)COP(=O)(S)O[C@H]3[C@@H](O)[C@H](n4ccc(=O)[nH]c4=O)O[C@@H]3COP(=O)(S)O[C@H]3[C@@H](O)[C@H](n4ccc(=O)[nH]c4=O)O[C@@H]3COP(=O)(S)O[C@H]3[C@@H](O)[C@H](n4ccc(N)nc4=O)O[C@@H]3COP(=O)(S)O[C@H]3[C@@H](O)[C@H](n4cnc5c(N)ncnc54)O[C@@H]3COP(=O)(S)O[C@H]3[C@@H](O)[C@H](n4ccc5c(=O)[nH]c(N)nc54)O[C@@H]3COP(=O)(S)O[C@H]3[C@@H](O)[C@H](n4ccc(N)nc4=O)O[C@@H]3COP(=O)(S)O[C@H]3[C@@H](O)[C@H](n4ccc5c(=O)[nH]c(N)nc54)O[C@@H]3COP(=O)(S)O[C@H]3[C@@H](O)[C@H](n4ccc(=O)[nH]c4=O)O[C@@H]3COP(=O)(S)O[C@H]3[C@@H](O)[C@H](n4ccc5c(=O)[nH]c(N)nc54)O[C@@H]3COP(=O)(S)O[C@H]3[C@@H](O)[C@H](n4cnc5c(N)ncnc54)O[C@@H]3COP(=O)(S)O[C@H]3[C@@H](O)[C@H](n4cnc5c(N)ncnc54)O[C@@H]3CO)[C@H]2O)c(=O)n1` (stereo not given in full), the remaining at 10 min in data set [1] amounted to 79%. In data set [2], the fold change (FC) was 0.5. In addition, the Ratio in the data set listed under Homo sapiens was determined as 41.4. Moreover, the outcome in data set [3] was inactive. Also, the IFN-alpha in the data set on PBMC was 123 pg/mL.
